Shown are actives, neighbours in structure and some others; about 2.7% of the full set was active somewhere.
sPLA2-III inh – Blocks human group III sPLA2 activity; Q9NZ20; QFRET BODIPY PC-A2 liposome hydrolysis, fluorescence; inhibition, % at 12.2 µM; hit rate 0.56% among 370,000; AID 743126;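 active = inhibition above mean plus 3 SD of compounds lying within the high and low control bounds, cut at about 19% in these data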;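 note: 0% = median of test compound wells and 100% = no enzyme DMSO wells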
Target sequence (Q9NZ20 whole entry, looked up): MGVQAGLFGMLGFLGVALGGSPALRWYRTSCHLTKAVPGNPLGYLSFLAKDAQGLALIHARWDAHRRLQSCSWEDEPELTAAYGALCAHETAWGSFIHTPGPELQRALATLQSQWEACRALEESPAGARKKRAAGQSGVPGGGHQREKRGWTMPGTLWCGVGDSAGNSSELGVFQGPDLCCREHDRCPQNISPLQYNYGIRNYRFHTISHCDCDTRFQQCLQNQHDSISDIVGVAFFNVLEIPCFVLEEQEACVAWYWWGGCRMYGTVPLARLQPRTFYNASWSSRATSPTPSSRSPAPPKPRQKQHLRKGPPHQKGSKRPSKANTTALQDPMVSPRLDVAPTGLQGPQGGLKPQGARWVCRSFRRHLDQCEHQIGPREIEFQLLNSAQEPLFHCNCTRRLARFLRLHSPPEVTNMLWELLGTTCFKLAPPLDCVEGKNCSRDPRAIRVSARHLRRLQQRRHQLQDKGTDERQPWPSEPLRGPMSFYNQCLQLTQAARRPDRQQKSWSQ
Rev-erbA mod – modulates human Rev-erb alpha binding to DNA | P20393 | Rev-erbα–FITC-DNA binding, fluorescence polarization, 90 min | activity, % at 10 µM | hit rate 0.79% among 370,000 | AID 1259318;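 active = activity above about 14%, limit read from the data; passing the limit was not always enough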;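 note: 0% = DMSO wells with 35 nM protein and 100% = DMSO wells with 750 nM protein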
MsrA inhibitor – bovine MsrA inhibition; purified bovine MsrA, absorbance read-out; hit rate 0.75% among 360,000; inhibition, % at 15.5 µM; AID 651718; in the data active = inhibition above about 4.5%;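 note: 0% = vehicle wells with enzyme and 100% = reference inhibitor wells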
ASAP1 inh – inhibitors of human ASAP1 ArfGAP activity. inhibition, % at 16.5 µM. Q9ULH1. hit rate 0.19% among 360,000. ASAP1-stimulated ARF1 GTP hydrolysis, GDP FP detection; in the data active = inhibition above about 25%;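 note: 0% = vehicle with enzyme and substrate and 100% = no enzyme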
bovine MsrA act – bovine methionine sulfoxide reductase A activation | purified bovine MsrA, absorbance read-out | activation, % at 10.6 µM | hit rate 0.3% among 360,000 | AID 602163; in the data active = activation above about 7.5%;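 note: 0% = vehicle and 100% = reference activator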
ARFGAP1 inhibitor – inhibits rat ARF GTPase activating protein 1; Q62848; AID 651572; inhibition, % at 16.5 µM; Arfgap1-stimulated ARF1 GTP hydrolysis, GDP FP detection; hit rate 0.26% among 360,000;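 active = inhibition above a per-plate limit, mean inhibition of low control wells plus 3 SD, cut at about 25% in these data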;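 note: 0% = DMSO wells with enzyme and 100% = wells lacking Arfgap1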
Target sequence (Q62848 1-136 limits assumed): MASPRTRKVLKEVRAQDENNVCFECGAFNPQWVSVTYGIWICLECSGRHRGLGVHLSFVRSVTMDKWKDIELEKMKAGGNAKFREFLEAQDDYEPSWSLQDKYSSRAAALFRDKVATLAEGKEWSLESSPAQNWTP
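material = rat Arfgap1 catalytic domain, aa 1-136 | also added = human ARF1(Δ1-17)-GTP substrate | compound dosing = one concentration, 16.5 µM, DMSO 1.26% | times = GTP hydrolysis reaction 2 h at 25 °C | measured by = FP, GDP Alexa 633 tracer displaced from anti-GDP antibody, 620/688 nm | evaluation = percent inhibition of Arfgap1-stimulated GTP hydrolysis | replication = single well per compound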
Rev-erbA confirm – Rev-erb alpha (human) modulation, hit confirmation; shares compounds with Rev-erbA mod; Rev-erb alpha FITC-DNA binding, fluorescence polarization, 90 min; activation, % at 25 µM; hit rate 61% among 3,000; AID 1259319;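 active = activation at or above a set limit, or at least 3 SD above the negative control mean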;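 note: 0% = 35 nM protein with DMSO and 100% = 750 nM protein high control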
RORg counter – RORgamma DNA-binding activity, dose-response counter-screen | shares compounds with Rev-erbA mod | purified RORgamma protein-FITC-DNA binding, fluorescence polarization | IC50, µM | hit rate 8% among 910;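 active = Compounds whose fitted half-maximal concentration for disrupting protein-DNA binding is below 10 micromolar; the record names Rev-erb in its text, so the target is in doubt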
Starred values were filed as active, the others as inactive; i = inactive; . = not tested or not shown; + = active, no number.

SMILES | sPLA2-III inh | Rev-erbA mod | MsrA inhibitor | ASAP1 inh | bovine MsrA act | ARFGAP1 inhibitor | Rev-erbA confirm | others
Cc1ccc2c(c1)c(/C=C/c1cc[n+](C)cc1)c(C)n2C | -37 | 280* | -1 | 13 | -1 | -11 | 224* | RORg counter=i
Cn1c(SCC(=O)Nc2ccccc2F)nnc1-c1cc2ccccc2o1 | 12 | 26* | 0 | 9 | -4 | 0 | 16
CCc1c(-c2cccc(OC)c2)ncn1Cc1cccc(-c2ccccc2)c1 | -24 | 6 | 0 | 8 | . | 8 | .
CC(=O)Nc1ccc(S(=O)(=O)Nc2onc(C)c2C)cc1 | . | -2 | . | . | . | . | .
O=C(Nc1cc(-c2nc3ccccc3s2)ccc1Cl)c1ccc2c(c1)OCO2 | 14 | 28* | 1 | -4 | -2 | 1 | 1
CC(=O)Nc1ccc(-c2cc(-c3ccccc3)nc(-c3ccccc3)n2)cc1 | 15 | 13 | 1 | -8 | -3 | -3 | .
O=C(CSc1nnc(-c2cccnc2)n1-c1ccc(Cl)cc1)c1ccc(F)cc1 | -36 | -2 | . | . | . | . | .
Cc1cc(-c2cccc([N+](=O)[O-])c2)nc2ccc3ccccc3c12 | -2 | 38* | 0 | 10 | -12 | 1 | 42* | RORg counter=i
Cc1nonc1NC(=O)CSc1nc2c(C)cccc2cc1C#N | 9 | 81* | 2 | 6 | -4 | 9 | 73* | RORg counter=>40
Cc1ccc(-c2oc3ncnc(N)c3c2-c2ccc(C)cc2)cc1 | -4 | 20* | 1 | 2 | -15 | -11 | 8
COC(=O)c1ccc(N/C=C\C(=O)c2ccc3c(c2)OCO3)cc1 | -6 | 118* | 0 | 9 | 0 | 4 | 44* | RORg counter=>40
C=CCN1[C@H](C#N)[C@@H](c2ccc(C#Cc3cccc(OC)c3)cc2)[C@H]1CO | -2 | -2 | . | . | . | . | .
COC(=O)CSc1nc2cc3c(cc2cc1C#N)OCO3 | 8 | 58* | 1 | -3 | -4 | 2 | 23*
CC1Sc2ccc(C(=O)N(CCc3ccccc3)Cc3ccccc3)cc2NC1=O (stereo not drawn) | -16 | -3 | -1 | -1 | 2 | 13 | .
CC(=O)OCC(=O)[C@@]1(OC(C)=O)[C@@H](C)CC2C3C[C@H](F)C4=CC(=O)C=C[C@]4(C)[C@@]3(F)[C@@H](O)C[C@@]21C (stereo partly drawn) | . | -4 | . | . | . | . | .
Cc1cc2nc(C(C)(C)C)c(Cc3ccccc3)n2c(C)c1Br | -5 | -7 | 1 | 0 | -3 | 23 | .
CCc1cc2c(C)ccc(C)c2nc1SCC(=O)Nc1cc(C)on1 | 4 | 24* | 0 | 7 | -1 | -2 | 8
COc1cccc(COC(=O)c2cc(S(=O)(=O)N3CCCCC3)ccc2N2CCOCC2)c1OC | 7 | 20* | -1 | -15 | -5 | 0 | 0
O=C1c2cccc3cccc(c23)C(=O)N1c1ccccn1 | -1 | -1 | 3 | -3 | -11 | -1 | .
CCOC(=O)CSc1nc2cc(OC)ccc2cc1C#N | 0 | 30* | 2 | 5 | -8 | -1 | 31*
CC(=O)c1ccc(-n2c(C)c(C(C)=O)c3cc(O)ccc32)cc1 | 11 | -2 | 1 | 8 | -3 | 2 | .
CCOC(=O)C1=C(Nc2ccc(Br)cc2)CC(C)(O)C(C(=O)OCC)C1c1ccccc1 (stereo not drawn) | 2 | 28* | -1 | 3 | -1 | 2 | 10
O=C(Nc1ccccc1Cl)OC1CC2CC1[C@H]1CCCCN1[C@H]2Cc1ccccc1 (stereo partly drawn) | -2 | 4 | . | . | . | . | .
O=C(O)[C@H]1/C(=C/CO)O[C@@H]2CC(=O)N21 | . | -1 | . | . | . | . | .
O=C(Nc1nc2ccccc2n1Cc1ccc(Cl)cc1)c1ccco1 | 1 | 28* | 0 | -5 | 0 | -9 | 7
SMILES | sPLA2-III inh | Rev-erbA mod | MsrA inhibitor | ASAP1 inh | bovine MsrA act | ARFGAP1 inhibitor | Rev-erbA confirm | others
Cc1ccccc1NC(=O)CSc1nc(N)c(C#N)c(-c2cccs2)c1C#N | -3 | 126* | 1 | 20 | -2 | 10 | 95*
O=C(NCCc1c[nH]c2ccccc12)OCc1cn(-c2cccc(C(F)(F)F)c2)nn1 | -89 | 1 | . | . | . | . | .
CCCC(=O)Nc1ccc(-c2nc3cc(C)c(C)cc3o2)c(O)c1 | 2 | 17* | 2 | 4 | -4 | 10 | 6
O=C1NC(c2ccc3c(c2)OCO3)c2c(-c3ccccc3)n[nH]c21 (stereo not drawn) | -2 | -5 | 0 | -8 | . | 9 | .
Cc1cccc(CSc2nc3ccncc3n2CC(=O)Nc2cc(C)cc(C)c2)c1 | -8 | 29* | -1 | -5 | 3 | 5 | 13*
CC(C)(C)S(=O)(=O)N1C[C@H]2CC/C=C\C/C=C\2[C@@H]1CCO | 6 | 0 | -1 | 17 | 2 | -10 | .
CCc1ccc2cc(C)cnc2n1 | 8 | -4 | -1 | -5 | -2 | 11 | .
OCC1OC(Oc2cccc3ccccc23)C(O)C(O)C1O (stereo not drawn) | 4 | 26* | 1 | 7 | -2 | 15 | -3
Cn1cnnc1Sc1ccc(/C=C(\CCC(=O)O)c2nc3ccccc3s2)cc1[N+](=O)[O-] | -9 | 2 | 4 | 5 | -1 | -6 | .
Oc1c(C2=NCCNC(C(F)(F)F)=C2)ccc2ccccc12 | 10 | 18* | 2 | -5 | -9 | -3 | 7
COc1cc(OC)c(OC)cc1CN1CCN(S(=O)(=O)c2ccc(NC(C)=O)cc2)CC1 | -7 | -5 | 0 | 2 | -4 | -10 | .
CC(C)OC(=O)CSc1nc2cc3c(cc2cc1C#N)OCO3 | -2 | 49* | 0 | -1 | -8 | -2 | 9
COc1ccc(-c2c(C#N)c(SCC(=O)Nc3ccccc3)nc3c2CCCC3)cc1 | 10 | 45* | 1 | -8 | -1 | -16 | 29*
CCOC(=O)CSc1nc2cc3c(cc2cc1C#N)OCCO3 | 0 | 75* | -1 | -8 | -4 | 7 | 31* | RORg counter=0.66*
COC(CNC(=O)c1ccc2c(=O)n(Cc3ccc(Cl)cc3)c(=S)[nH]c2c1)OC | 3 | 29* | -2 | -2 | -3 | 2 | 12
Cc1ccccc1N1CC(=O)Nc2c(oc3nc(-c4ccccc4)cc(C)c23)C1=O | -4 | -1 | 1 | -5 | 1 | 7 | .
N#Cc1cc2cc3c(cc2nc1Cl)OCCO3 | 5 | 27* | 1 | 3 | -2 | 7 | 22*
N#Cc1c(N)nc(Sc2ccc(Cl)cc2)c(C#N)c1-c1ccccc1Cl | 10 | 64* | 2 | 17 | -2 | 11 | 43* | RORg counter=i
CCOC(=O)c1sc2nc(C)nc(NCCc3ccc(S(N)(=O)=O)cc3)c2c1C | -1 | 40* | 0 | -2 | 3 | -3 | 16
COCCn1c(-c2ccc(Cl)cc2Cl)nc2c(c(=O)c3ccccc3n2C)c1=O | 2 | 65* | 0 | 1 | -1 | -8 | 23*

Screens deposited in PubChem by several laboratories.
